Key:
Assay type in all cases: functional
[1] = tested on: Campylobacter jejuni; assay: Antibacterial activity against bla gene-negative and nitrocefin reaction-positive beta-lactamase harboring Campylobacter jejuni isolate P854 by NCCLS agar doubling dilution method in presence of clavulanic acid
How it was run: (§1)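 MICs of β-lactams by agar doubling dilution following the NCCLS (CLSI) Campylobacter Working Group procedure, with C. jejuni NCTC 11168 and C. coli NCTC 11366 as controls. Isolates were from UK poultry flocks. β-Lactamase status was set by Cj0299 PCR (281-bp amplimer) and by a nitrocefin colour change of sonicated lysate within 5 min, or within 30 min on repeat.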

[2] = tested on: Campylobacter jejuni; assay: Antibacterial activity against Campylobacter jejuni isolate P338 harboring blaOXA-61::cat gene by NCCLS agar doubling dilution method in presence of clavulanic acid
How it was run: (§2)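 Agar doubling dilution MICs (NCCLS/CLSI Campylobacter Working Group method) against Cj0299-inactivated mutants. Mutants were made by transforming the C. jejuni isolate with pCI and selecting on Mueller-Hinton agar with 10 μg/ml chloramphenicol for 3–5 days. Chromosomal insertion was confirmed by PCR with Cj0299 and cat primers.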

[3] = tested on: Campylobacter coli; assay: Antibacterial activity against bla gene-positive and nitrocefin reaction-positive beta-lactamase harboring Campylobacter coli isolate P321 by NCCLS agar doubling dilution method in presence of clavulanic acid; how it was run: as §1
[4] = tested on: Campylobacter jejuni; assay: Antibacterial activity against bla gene-positive and nitrocefin reaction-positive beta-lactamase harboring Campylobacter jejuni isolate P790 by NCCLS agar doubling dilution method in presence of clavulanic acid
How it was run: (§3)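 MICs by agar doubling dilution per the NCCLS (now CLSI) Campylobacter Working Group method. Isolates came from UK chicken flocks (feces, ceca or farm environment), 2000–2006. C. jejuni NCTC 11168 and C. coli NCTC 11366 served as control strains. The ampicillin resistance cutoff was 8 μg/ml; BSAC/CLSI Enterobacteriaceae guidelines were used for other agents.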

[5] = tested on: Campylobacter coli; assay: Antibacterial activity against bla-positive and beta-lactamase-weakly positive Campylobacter coli isolate P1627 by NCCLS agar doubling dilution method in presence of clavulanic acid
How it was run: (§4)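 MICs by agar doubling dilution following the NCCLS (CLSI) Campylobacter Working Group procedure, applied to ampicillin- and amoxicillin-resistant isolates from UK chicken flocks (2000–2006). C. jejuni NCTC 11168 and C. coli NCTC 11366 served as control strains. Resistance was called at an ampicillin cutoff of 8 μg/ml. Other agents were judged against Enterobacteriaceae guidelines (BSAC, CLSI).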

[6] = tested on: Campylobacter jejuni; assay: Antibacterial activity against bla gene-positive and nitrocefin reaction-positive beta-lactamase harboring Campylobacter jejuni isolate P1650 by NCCLS agar doubling dilution method in presence of clavulanic acid; how it was run: as §3
[7] = tested on: Campylobacter jejuni; assay: Antibacterial activity against bla gene-negative and nitrocefin reaction-negative beta-lactamase harboring Campylobacter jejuni isolate P850 by NCCLS agar doubling dilution method in presence of clavulanic acid; how it was run: as §1
[8] = tested on: Campylobacter jejuni; assay: Antibacterial activity against bla gene-negative and nitrocefin reaction-negative beta-lactamase harboring Campylobacter jejuni isolate P835 by NCCLS agar doubling dilution method in presence of clavulanic acid; how it was run: as §1
[9] = tested on: Campylobacter coli; assay: Antibacterial activity against Campylobacter coli by NCCLS agar doubling dilution method; how it was run: as §4
[10] = tested on: Campylobacter jejuni; assay: Antibacterial activity against bla gene-positive and nitrocefin reaction-negative beta-lactamase harboring Campylobacter jejuni isolate P1698 by NCCLS agar doubling dilution method in presence of clavulanic acid; how it was run: as §1
[11] = tested on: Campylobacter jejuni; assay: Antibacterial activity against bla gene-negative and nitrocefin reaction-negative beta-lactamase harboring Campylobacter jejuni isolate P1962 by NCCLS agar doubling dilution method in presence of clavulanic acid; how it was run: as §1
[12] = tested on: Campylobacter jejuni; assay: Antibacterial activity against bla gene-positive and nitrocefin reaction-positive beta-lactamase harboring Campylobacter jejuni isolate P286 by NCCLS agar doubling dilution method in presence of clavulanic acid; how it was run: as §3
[13] = tested on: Campylobacter coli; assay: Antibacterial activity against Campylobacter coli by NCCLS agar doubling dilution method in presence of clavulanic acid; how it was run: as §4
[14] = tested on: Campylobacter jejuni; assay: Antibacterial activity against Campylobacter jejuni by NCCLS agar doubling dilution method in presence of clavulanic acid; how it was run: as §4
[15] = tested on: Campylobacter jejuni; assay: Antibacterial activity against bla gene-negative and nitrocefin reaction-positive beta-lactamase harboring Campylobacter jejuni isolate P843 by NCCLS agar doubling dilution method in presence of clavulanic acid; how it was run: as §1
[16] = tested on: Campylobacter jejuni; assay: Antibacterial activity against bla gene-positive and nitrocefin reaction-positive beta-lactamase harboring Campylobacter jejuni isolate P1730 by NCCLS agar doubling dilution method in presence of clavulanic acid; how it was run: as §3
[17] = tested on: Campylobacter jejuni; assay: Antibacterial activity against bla gene-positive and nitrocefin reaction-positive beta-lactamase harboring Campylobacter jejuni isolate P305 by NCCLS agar doubling dilution method in presence of clavulanic acid; how it was run: as §3
[18] = tested on: Campylobacter jejuni; assay: Antibacterial activity against bla gene-positive and nitrocefin reaction-positive beta-lactamase harboring Campylobacter jejuni isolate P338 by NCCLS agar doubling dilution method in presence of clavulanic acid; how it was run: as §3
[19] = tested on: Campylobacter jejuni; assay: Antibacterial activity against bla gene-positive and nitrocefin reaction-positive beta-lactamase harboring Campylobacter jejuni isolate P1618 by NCCLS agar doubling dilution method in presence of clavulanic acid; how it was run: as §1
[20] = tested on: Campylobacter coli; assay: Antibacterial activity against bla gene-positive and nitrocefin reaction-positive beta-lactamase harboring Campylobacter coli isolate P1826 by NCCLS agar doubling dilution method in presence of clavulanic acid; how it was run: as §1
[21] = tested on: Campylobacter jejuni; assay: Antibacterial activity against Campylobacter jejuni isolate P1093 harboring blaOXA-61::cat gene by NCCLS agar doubling dilution method in presence of clavulanic acid; how it was run: as §2
[22] = tested on: Campylobacter jejuni; assay: Antibacterial activity against Campylobacter jejuni isolate P270 harboring blaOXA-61::cat gene by NCCLS agar doubling dilution method in presence of clavulanic acid
[23] = tested on: Campylobacter jejuni; assay: Antibacterial activity against bla gene-positive and nitrocefin reaction-positive beta-lactamase harboring Campylobacter jejuni isolate P316 by NCCLS agar doubling dilution method in presence of clavulanic acid; how it was run: as §3
[24] = tested on: Campylobacter jejuni; assay: Antibacterial activity against Campylobacter jejuni by NCCLS agar doubling dilution method; how it was run: as §4
[25] = tested on: Campylobacter jejuni; assay: Antibacterial activity against bla gene-positive and nitrocefin reaction-positive beta-lactamase harboring Campylobacter jejuni isolate P285 by NCCLS agar doubling dilution method in presence of clavulanic acid; how it was run: as §3
[26] = tested on: Campylobacter jejuni; assay: Antibacterial activity against bla gene-positive and nitrocefin reaction-positive beta-lactamase harboring Campylobacter jejuni isolate P1093 by NCCLS agar doubling dilution method in presence of clavulanic acid; how it was run: as §1
[27] = tested on: Campylobacter jejuni; assay: Antibacterial activity against bla gene-positive and nitrocefin reaction-negative beta-lactamase harboring Campylobacter jejuni isolate P1699 by NCCLS agar doubling dilution method in presence of clavulanic acid; how it was run: as §1
[28] = tested on: Campylobacter jejuni; assay: Antibacterial activity against bla gene-positive and nitrocefin reaction-negative beta-lactamase harboring Campylobacter jejuni isolate NCTC 11168 by NCCLS agar doubling dilution method in presence of clavulanic acid; how it was run: as §1
[29] = tested on: Campylobacter jejuni; assay: Antibacterial activity against bla gene-positive and nitrocefin reaction-positive beta-lactamase harboring Campylobacter jejuni isolate P1650 by NCCLS agar doubling dilution method in presence of Tazobactam; how it was run: as §3
[30] = tested on: Campylobacter jejuni; assay: Antibacterial activity against Campylobacter jejuni isolate P1093 harboring blaOXA-61::cat gene by NCCLS agar doubling dilution method in presence of Tazobactam; how it was run: as §2
[31] = tested on: Campylobacter coli; assay: Antibacterial activity against bla-positive and beta-lactamase-weakly positive Campylobacter coli isolate P1627 by NCCLS agar doubling dilution method in presence of Tazobactam; how it was run: as §3
[32] = tested on: Campylobacter coli; assay: Antibacterial activity against bla gene-positive and nitrocefin reaction-positive beta-lactamase harboring Campylobacter coli isolate P1826 by NCCLS agar doubling dilution method in presence of Tazobactam; how it was run: as §1
[33] = tested on: Campylobacter jejuni; assay: Antibacterial activity against bla gene-negative and nitrocefin reaction-positive beta-lactamase harboring Campylobacter jejuni isolate P854 by NCCLS agar doubling dilution method in presence of Tazobactam; how it was run: as §1
[34] = tested on: Campylobacter jejuni; assay: Antibacterial activity against Campylobacter jejuni isolate P338 harboring blaOXA-61::cat gene by NCCLS agar doubling dilution method in presence of Tazobactam; how it was run: as §2
[35] = tested on: Campylobacter jejuni; assay: Antibacterial activity against bla gene-positive and nitrocefin reaction-positive beta-lactamase harboring Campylobacter jejuni isolate P1093 by NCCLS agar doubling dilution method in presence of Tazobactam; how it was run: as §1
[36] = tested on: Campylobacter jejuni; assay: Antibacterial activity against bla gene-negative and nitrocefin reaction-negative beta-lactamase harboring Campylobacter jejuni isolate P850 by NCCLS agar doubling dilution method in presence of Tazobactam; how it was run: as §1
[37] = tested on: Campylobacter jejuni; assay: Antibacterial activity against bla gene-positive and nitrocefin reaction-positive beta-lactamase harboring Campylobacter jejuni isolate P1730 by NCCLS agar doubling dilution method in presence of Tazobactam; how it was run: as §3
[38] = tested on: Campylobacter jejuni; assay: Antibacterial activity against bla gene-negative and nitrocefin reaction-negative beta-lactamase harboring Campylobacter jejuni isolate P835 by NCCLS agar doubling dilution method in presence of Tazobactam; how it was run: as §1
[39] = tested on: Campylobacter jejuni; assay: Antibacterial activity against bla gene-positive and nitrocefin reaction-positive beta-lactamase harboring Campylobacter jejuni isolate P1618 by NCCLS agar doubling dilution method in presence of Tazobactam; how it was run: as §1
[40] = tested on: Campylobacter jejuni; assay: Antibacterial activity against bla gene-negative and nitrocefin reaction-negative beta-lactamase harboring Campylobacter jejuni isolate P1962 by NCCLS agar doubling dilution method in presence of Tazobactam; how it was run: as §1
[41] = tested on: Campylobacter coli; assay: Antibacterial activity against Campylobacter coli by NCCLS agar doubling dilution method in presence of Tazobactam; how it was run: as §1
[42] = tested on: Campylobacter jejuni; assay: Antibacterial activity against bla gene-positive and nitrocefin reaction-positive beta-lactamase harboring Campylobacter jejuni isolate P316 by NCCLS agar doubling dilution method in presence of Tazobactam; how it was run: as §3
[43] = tested on: Campylobacter jejuni; assay: Antibacterial activity against Campylobacter jejuni by NCCLS agar doubling dilution method in presence of Tazobactam; how it was run: as §1
[44] = tested on: Campylobacter jejuni; assay: Antibacterial activity against bla gene-positive and nitrocefin reaction-positive beta-lactamase harboring Campylobacter jejuni isolate P338 by NCCLS agar doubling dilution method in presence of Tazobactam; how it was run: as §3
[45] = tested on: Campylobacter coli; assay: Antibacterial activity against bla gene-positive and nitrocefin reaction-positive beta-lactamase harboring Campylobacter coli isolate P321 by NCCLS agar doubling dilution method in presence of Tazobactam; how it was run: as §1
[46] = tested on: Campylobacter jejuni; assay: Antibacterial activity against bla gene-positive and nitrocefin reaction-negative beta-lactamase harboring Campylobacter jejuni isolate NCTC 11168 by NCCLS agar doubling dilution method in presence of Tazobactam; how it was run: as §1
[47] = tested on: Campylobacter jejuni; assay: Antibacterial activity against bla gene-positive and nitrocefin reaction-negative beta-lactamase harboring Campylobacter jejuni isolate P1698 by NCCLS agar doubling dilution method in presence of Tazobactam; how it was run: as §1
[48] = tested on: Campylobacter jejuni; assay: Antibacterial activity against bla gene-positive and nitrocefin reaction-positive beta-lactamase harboring Campylobacter jejuni isolate P790 by NCCLS agar doubling dilution method in presence of Tazobactam; how it was run: as §3
[49] = tested on: Campylobacter jejuni; assay: Antibacterial activity against bla gene-positive and nitrocefin reaction-positive beta-lactamase harboring Campylobacter jejuni isolate P286 by NCCLS agar doubling dilution method in presence of Tazobactam; how it was run: as §3
[50] = tested on: Campylobacter jejuni; assay: Antibacterial activity against bla gene-positive and nitrocefin reaction-negative beta-lactamase harboring Campylobacter jejuni isolate P1699 by NCCLS agar doubling dilution method in presence of Tazobactam; how it was run: as §1
[51] = tested on: Campylobacter jejuni; assay: Antibacterial activity against bla gene-negative and nitrocefin reaction-positive beta-lactamase harboring Campylobacter jejuni isolate P843 by NCCLS agar doubling dilution method in presence of Tazobactam; how it was run: as §1
[52] = tested on: Campylobacter jejuni; assay: Antibacterial activity against bla gene-positive and nitrocefin reaction-positive beta-lactamase harboring Campylobacter jejuni isolate P285 by NCCLS agar doubling dilution method in presence of Tazobactam; how it was run: as §3
[53] = tested on: Campylobacter jejuni; assay: Antibacterial activity against Campylobacter jejuni isolate P270 harboring blaOXA-61::cat gene by NCCLS agar doubling dilution method in presence of Tazobactam

O=C(O)[C@H]1/C(=C/CO)O[C@@H]2CC(=O)N21 [CLAVULANIC ACID]
1 µg/mL: MIC [2] | MIC [10] | MIC [28]
4 µg/mL: MIC [1] | MIC [5] | MIC [6] | MIC [7] | MIC50 [14] | MIC [15] | MIC50 [24] | MIC [27]
16 µg/mL: MIC [4] | MIC50 [9] | MIC50 [13]
32 µg/mL: MIC90 [9] | MIC90 [13] | MIC [26]
0.5 µg/mL: MIC [8] | MIC [11] | MIC [21]
8 µg/mL: MIC [3] | MIC [12] | MIC90 [14] | MIC [16] | MIC [17] | MIC [18] | MIC [20] | MIC [23] | MIC90 [24] | MIC [25]
0.25 µg/mL: MIC [22]
2 µg/mL: MIC [19]

C[C@]1(Cn2ccnn2)[C@H](C(=O)O)N2C(=O)C[C@H]2S1(=O)=O [TAZOBACTAM]
256 µg/mL: MIC [35]
> 8 µg/mL: MIC [33] | MIC [36]
4 µg/mL: MIC [53]
< 8 µg/mL: MIC [50]
8 µg/mL: MIC [34]
32 µg/mL: MIC [29] | MIC [30] | MIC90 [9] | MIC [39] | MIC90 [41] | MIC90 [43] | MIC90 [24]
> 16 µg/mL: MIC [38] | MIC [40] | MIC [42] | MIC [44] | MIC [45] | MIC [48] | MIC [49] | MIC [51] | MIC [52]
16 µg/mL: MIC [31] | MIC [32] | MIC [9] | MIC50 [9] | MIC [37] | MIC50 [41] | MIC50 [43] | MIC [46] | MIC [47] | MIC50 [24]
1 µg/mL: MIC (range minimum) [43]

Reference: ChEMBL document CHEMBL1649560, “Beta-lactamase-mediated beta-lactam resistance in Campylobacter species: prevalence of Cj0299 (bla OXA-61) and evidence for a novel beta-Lactamase in C. jejuni” (2009)
